Calls of active or inactive are those of the source. The calls are words filed in the database; no cut-off is given here.
What was measured:
[1] = organism: Mus musculus; assay: Selectivity ratio of EC50 for GAL4-fused mouse RARalpha LBD expressed in COS-7 cells to EC50 for GAL4-fused mouse RARbeta-LBD expressed in COS-7 cells; format: cell-based
[2] = target: T1, Retinoic acid receptor gamma (Mus musculus, UniProt P18911); assay: Transactivation of GAL4-fused mouse RARgamma-LBD expressed in COS-7 cells after 24 hrs by bright-Glo reagent based assay; format: cell-based
T1 sequence (P18911 whole entry): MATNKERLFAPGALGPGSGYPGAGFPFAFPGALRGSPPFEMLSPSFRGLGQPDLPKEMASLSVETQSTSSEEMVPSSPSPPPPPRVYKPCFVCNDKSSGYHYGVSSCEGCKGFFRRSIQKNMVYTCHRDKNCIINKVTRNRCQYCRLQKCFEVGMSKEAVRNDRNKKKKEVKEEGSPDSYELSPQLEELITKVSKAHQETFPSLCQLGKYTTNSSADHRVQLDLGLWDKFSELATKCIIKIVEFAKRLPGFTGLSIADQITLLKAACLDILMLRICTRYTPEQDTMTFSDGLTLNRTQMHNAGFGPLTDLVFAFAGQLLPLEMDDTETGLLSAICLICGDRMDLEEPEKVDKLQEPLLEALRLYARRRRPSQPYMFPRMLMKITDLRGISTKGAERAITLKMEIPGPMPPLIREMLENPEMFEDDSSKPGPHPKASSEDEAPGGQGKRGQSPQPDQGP
Method in brief: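 Transactivation assays with mouse RAR α, β and γ ligand binding domains; values usually from three separate experiments, with error about 20% of the mean.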

[3] = target: Voltage-gated inwardly rectifying potassium channel KCNH2 (Homo sapiens, UniProt Q12809); assay: Displacement of [3H]astemizole from human ERG at 10 uM
Voltage-gated inwardly rectifying potassium channel KCNH2, sequence (Q12809 whole entry): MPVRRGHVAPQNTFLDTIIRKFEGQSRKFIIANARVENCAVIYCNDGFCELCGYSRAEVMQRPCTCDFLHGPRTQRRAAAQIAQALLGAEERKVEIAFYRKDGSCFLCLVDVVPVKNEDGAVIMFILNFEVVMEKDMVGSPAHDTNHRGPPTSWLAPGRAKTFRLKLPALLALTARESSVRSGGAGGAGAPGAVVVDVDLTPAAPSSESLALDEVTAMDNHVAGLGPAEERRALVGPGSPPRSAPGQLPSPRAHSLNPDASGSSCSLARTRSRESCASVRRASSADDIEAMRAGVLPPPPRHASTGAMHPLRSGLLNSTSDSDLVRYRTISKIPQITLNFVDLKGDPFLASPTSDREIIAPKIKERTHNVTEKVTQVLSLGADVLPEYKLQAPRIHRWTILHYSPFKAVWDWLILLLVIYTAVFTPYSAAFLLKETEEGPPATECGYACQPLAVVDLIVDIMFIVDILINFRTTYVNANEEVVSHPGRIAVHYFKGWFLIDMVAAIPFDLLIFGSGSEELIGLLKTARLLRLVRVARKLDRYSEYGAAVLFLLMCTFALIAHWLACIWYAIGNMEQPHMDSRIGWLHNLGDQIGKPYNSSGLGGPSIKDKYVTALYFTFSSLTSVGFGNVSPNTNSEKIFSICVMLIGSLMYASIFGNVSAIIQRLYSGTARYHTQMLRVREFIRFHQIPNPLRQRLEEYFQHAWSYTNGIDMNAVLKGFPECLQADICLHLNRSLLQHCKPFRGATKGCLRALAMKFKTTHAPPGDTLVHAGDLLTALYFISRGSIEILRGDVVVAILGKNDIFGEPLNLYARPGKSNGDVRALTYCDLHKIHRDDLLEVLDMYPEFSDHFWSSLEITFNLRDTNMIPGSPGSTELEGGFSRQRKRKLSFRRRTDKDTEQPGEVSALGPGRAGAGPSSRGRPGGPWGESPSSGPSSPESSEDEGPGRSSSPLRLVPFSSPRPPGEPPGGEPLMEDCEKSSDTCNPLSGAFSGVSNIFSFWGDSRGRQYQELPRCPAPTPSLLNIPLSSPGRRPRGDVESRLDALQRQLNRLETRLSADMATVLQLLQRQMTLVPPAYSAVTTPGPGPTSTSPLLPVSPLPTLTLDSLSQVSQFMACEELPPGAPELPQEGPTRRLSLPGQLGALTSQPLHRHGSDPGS
Method in brief: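 HERG channel binding assay at 10 μM.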

[4] = Genotoxicity in Salmonella typhimurium TA98 at 100 uM by Ames test; format: toxicity; settings: salmonella enterica subsp. enterica serovar typhimurium
Method in brief: (§1)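 Ames test in three bacterial strains.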

[5] = Genotoxicity in Salmonella typhimurium TA1535 at 100 uM by Ames test; format: toxicity; settings: salmonella enterica subsp. enterica serovar typhimurium; method in brief: as §1
[6] = system: Rattus norvegicus; assay: Neuroprotective activity in avulsed rat model assessed as reduction in latency for time taken to sense and remove the tape from the paw of the lesioned forelimbs at 3 mg/kg, po administered every other day for 4 weeks; format: functional, organism-based
Method in brief: (§2)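 Rats with avulsion injury given 3 mg/kg orally three times a week, every other day; sensory and locomotor function assessed. Mean of n = 8; two-way repeated-measures ANOVA with Tukey's post-hoc test.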

[7] = Drug uptake in Sprague-Dawley rat brain at 1 to 10 mg/kg, po measured after 8 hrs by LC-MS/MS analysis; format: ADME, organism-based; settings: in vivo
Method in brief: (§3)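 Oral dosing to rats; brain tissue and plasma levels compared 8 h after dosing.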

[8] = system: HepG2; assay: Cytotoxicity against human HepG2 cells at 50 uM; format: cell-based; settings: hepg2, 50 µM
Method in brief: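 HepG2 cell toxicity assay; highest concentration tested 50 μM.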

[9] = system: CHO-K1; assay: Genotoxicity in CHOK1 cells in presence of S9 fraction by micronucleus test; format: toxicity, cell-based, Cricetulus griseus; settings: chinese hamster
Method in brief: (§4)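 In vitro micronucleus test in CHO-K1 cells, run both with and without S9.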

[10] = system: Salmonella typhimurium; assay: Toxicity in Salmonella typhimurium TA100 at 100 uM; format: organism-based; settings: salmonella enterica subsp. enterica serovar typhimurium
Method in brief: (§5)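 Bacterial cytotoxicity testing up to 100 μM.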

[11] = system: Salmonella typhimurium; assay: Toxicity in Salmonella typhimurium TA1535 at 100 uM; format: organism-based; settings: salmonella enterica subsp. enterica serovar typhimurium; method in brief: as §5
[12] = system: CHO-MG; assay: Agonist activity at RARbeta in CHO-MG cells assessed as increase in neurite length after 24 hrs by immunostaining based assay; format: cell-based; settings: Cricetulus griseus
Method in brief: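 Cerebellar neurons cultured on a CHO-MAG cell monolayer; 24 hr exposure to vehicle or agonist at 1×10^-8 – 1×10^-6 M. Neurite outgrowth read by immunostaining and neurite length quantification; means of 3 independent experiments; Student's t-test, vehicle versus highest dose.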

[13] = Fraction absorbed in Sprague-Dawley rat at 1 to 10 mg/kg, po by LC-MS/MS analysis; format: ADME, organism-based; settings: in vivo, read-out: Fabs
Method in brief: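 Rats: oral doses of 1, 3 and 10 mg/kg in 8% ethanol/92% PEG-400; iv reference 0.5 mg/kg in 4% DMSO, 38% PEG-400, 58% (0.9%) NaCl. Fraction absorbed is the mean over the three oral doses relative to the iv dose.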

[14] = system: CHO-K1; assay: Genotoxicity in CHOK1 cells in absence of S9 fraction by micronucleus test; format: toxicity, cell-based, Cricetulus griseus; settings: chinese hamster; method in brief: as §4
[15] = Drug uptake in Sprague-Dawley rat plasma at 1 to 10 mg/kg, po measured after 8 hrs by LC-MS/MS analysis; format: ADME, organism-based; settings: in vivo; method in brief: as §3
[16] = system: Rattus norvegicus; assay: Neuroprotective activity in avulsed rat model assessed as reduction in number of foot slips in a horizontal ladder by injured forelimb at 3 mg/kg, po administered every other day for 4 weeks; format: functional, organism-based; method in brief: as §2
[17] = Genotoxicity in Salmonella typhimurium TA100 at 100 uM by Ames test; format: toxicity; settings: salmonella enterica subsp. enterica serovar typhimurium; method in brief: as §1
[18] = system: Salmonella typhimurium; assay: Toxicity in Salmonella typhimurium TA98 at 100 uM; format: organism-based; settings: salmonella enterica subsp. enterica serovar typhimurium; method in brief: as §5

Structure (SMILES) | Ratio EC50 [1] | EC50 [2] | also measured
Cc1ccc(C)c2oc(-c3nc(-c4ccc(C(=O)O)cc4)no3)nc12 | 10 | – | –
Cc1ccc(C)c2sc(-c3nc(-c4ccc(C(=O)O)cc4)no3)cc12 | 9 | – | –
CC(C)(C)c1cc(-c2nc(-c3ccc(C(=O)O)cc3)no2)cc(C(C)(C)C)c1 | 2.8 | – | –
O=C(O)c1ccc(-c2noc(-c3cc4c(C(F)(F)F)ccc(F)c4o3)n2)cc1 | 7.6 | – | –
Cc1cc(-c2noc(-c3cc4c(C)ccc(C)c4o3)n2)ccc1C(=O)O | 6.4 | – | –
CCCCOCCOc1nc(-c2ccc(C(=O)O)c(F)c2)sc1C | 5.8 | – | –
CCOc1c(Cl)cc(-c2noc(-c3ccc(C(=O)O)cc3)n2)cc1Cl | – | 5.4 nM | –
CCOc1c(Cl)cc(C(=O)Nc2ccc(C(=O)O)cc2)cc1Cl | – | 30000 nM | –
Cc1cc(C(=O)O)ccc1-c1noc(-c2cc3c(C)ccc(C)c3o2)n1 | 13 | – | –
CC1(C)CCC(C)(C)c2cc(-c3nc(-c4ccc(C(=O)O)cc4)no3)ccc21 | 17 | – | –
CCOc1c(Cl)cc(-c2cnc(-c3ccc(C(=O)O)cc3)o2)cc1Cl | – | 45 nM | –
Cc1ccc(C)c2oc(-c3nc(-c4ccc(C(=O)O)c(F)c4)no3)cc12 | 7.3 | – | –
CCOc1c(Cl)cc(-c2csc(-c3ccc(C(=O)O)cc3)n2)cc1Cl | – | 160 nM | –
Cc1ccc(C)c2oc(-c3nc(-c4ccc(C(=O)O)cc4F)no3)cc12 | 5.5 | – | –
Cc1ccc(C)c2oc(-c3nc(-c4ccc(C(=O)O)cc4)no3)cc12 | 13 | – | inhibition (INH) [3]: Not Active; Activity [4]: Non-Toxic; Activity [5]: Non-Toxic; Activity [6]: Active; Drug uptake [7]: Active; Activity [8]: Non-Toxic; Activity [9]: Non-Toxic; Activity [10]: Non-Toxic; Activity [11]: Non-Toxic; Activity [12]: Dose-dependent effect; Fa [13]: 80%; Activity [14]: Non-Toxic; Drug uptake [15]: Active; Activity [16]: Active; Activity [17]: Non-Toxic; Activity [18]: Non-Toxic
CCOc1c(Cl)cc(-c2nnc(-c3ccc(C(=O)O)cc3)o2)cc1Cl | – | 150 nM | –

— ChEMBL document CHEMBL4400551, “Discovery and lead optimisation of a potent, selective and orally bioavailable RARβ agonist for the potential treatment of nerve injury” (Bioorg Med Chem Lett, 2019)
